By IC50 is commonly meant the concentration that inhibits the measured activity by half. Read a high IC50 as a need for much substance. In general, GI50 refers to the concentration giving 50% growth inhibition. Broadly, the half-life is how long it takes for the measured level to halve. A lower half-life goes with fast loss. As a reminder, the AUC is concentration integrated over time. Higher therefore signals more exposure. As a reminder, the bioavailability is dose-corrected exposure relative to a reference, in per cent. A low value points to little systemic uptake.

Data set [1] has as its target T1, Tyrosine-protein kinase JAK3 (Homo sapiens, UniProt P52333).
T1 sequence (P52333 whole entry): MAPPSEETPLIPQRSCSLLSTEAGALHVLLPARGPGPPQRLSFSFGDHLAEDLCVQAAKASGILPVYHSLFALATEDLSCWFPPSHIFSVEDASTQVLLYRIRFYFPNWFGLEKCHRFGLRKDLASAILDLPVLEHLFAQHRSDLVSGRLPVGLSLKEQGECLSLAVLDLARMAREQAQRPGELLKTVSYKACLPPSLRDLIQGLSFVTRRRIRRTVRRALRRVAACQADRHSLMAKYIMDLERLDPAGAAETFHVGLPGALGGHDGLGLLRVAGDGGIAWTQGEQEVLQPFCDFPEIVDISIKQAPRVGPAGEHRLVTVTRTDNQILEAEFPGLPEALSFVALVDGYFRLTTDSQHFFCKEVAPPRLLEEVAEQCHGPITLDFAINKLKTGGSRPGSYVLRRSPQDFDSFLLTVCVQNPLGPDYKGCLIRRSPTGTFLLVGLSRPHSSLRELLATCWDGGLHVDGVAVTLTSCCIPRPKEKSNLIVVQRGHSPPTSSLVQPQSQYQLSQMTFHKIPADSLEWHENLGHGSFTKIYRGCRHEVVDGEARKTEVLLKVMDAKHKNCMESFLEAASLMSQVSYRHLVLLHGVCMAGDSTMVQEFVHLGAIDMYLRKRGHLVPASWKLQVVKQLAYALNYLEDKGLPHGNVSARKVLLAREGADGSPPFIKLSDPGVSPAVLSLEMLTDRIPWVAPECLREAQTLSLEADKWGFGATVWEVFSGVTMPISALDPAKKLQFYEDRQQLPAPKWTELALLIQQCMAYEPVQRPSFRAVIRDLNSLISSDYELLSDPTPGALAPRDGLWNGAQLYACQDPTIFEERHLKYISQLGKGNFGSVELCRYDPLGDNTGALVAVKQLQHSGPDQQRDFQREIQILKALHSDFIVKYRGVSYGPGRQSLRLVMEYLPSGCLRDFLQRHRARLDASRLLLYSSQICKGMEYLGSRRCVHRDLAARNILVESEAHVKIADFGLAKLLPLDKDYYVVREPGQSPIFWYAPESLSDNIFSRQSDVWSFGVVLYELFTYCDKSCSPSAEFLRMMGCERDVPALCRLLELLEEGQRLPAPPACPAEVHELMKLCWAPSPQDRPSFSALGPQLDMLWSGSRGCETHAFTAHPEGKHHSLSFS
Description: Inhibition of Jak3 (unknown origin).

Data set [2] is described as follows: Cytotoxicity against mouse BA/F3 cells expressing TEL-Jak2 after 72 hrs by MTS assay. It counts as functional. As to conditions: BaF3, 72 h. The method, boiled down: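 BaF3 TEL-Jak2 cells. Growth inhibition measured by MTS tetrazolium colorimetric read-out and reported as GI50.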
Data set [3] concerns the target Tyrosine-protein kinase JAK2 (Homo sapiens, UniProt O60674). Description: Inhibition of Jak2 (unknown origin).
For data set [4], the target named is Tyrosine-protein kinase JAK1 (Homo sapiens, UniProt P23458). Description: Inhibition of Jak1 (unknown origin).
Data set [5] deals with Canis familiaris. Description: Oral bioavailability in beagle dog at 10 mg/kg. To be noted: in vivo. It counts as ADME, organism-based, Canis lupus familiaris. The method, boiled down:
(§1)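 Male beagle dogs. Oral dose 10 mg/kg in 0.1% HPMC, pH 2. IV dose 2.5 mg/kg in 20% TEG/D5W. […] Clearance, Vdss, half-life and oral bioavailability (F%) derived from the plasma profiles.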

Data set [6] can be described thus: Half life in beagle dog at 10 mg/kg, po. It counts as ADME, organism-based, Canis lupus familiaris. The arrangement: dose 10 mg/kg, route oral. To be noted: in vivo. The method, boiled down: as §1
A short description of data set [7]: Volume of distribution at steady state in beagle dog at 2.5 mg/kg, iv. It counts as ADME, organism-based, Canis lupus familiaris. The arrangement: dose 2.5 mg/kg, route intravenous. As to conditions: in vivo, read-out: Vdss. The method, boiled down: as §1
Data set [8] relates to Canis familiaris. Description: AUC (0 to 12 hrs) in beagle dog at 10 mg/kg, po. The arrangement: time < 12 hr, dose 10 mg/kg, route oral. It counts as ADME, organism-based, Canis lupus familiaris, Plasma. As to conditions: in vivo. The gist of the method: as §1
Data set [9] can be described thus: Half life in Wistar rat at 10 mg/kg, po and 3 mg/kg, iv. As to conditions: in vivo. It counts as ADME, organism-based. The method, boiled down:
(§2)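 Rat pharmacokinetics. Oral dose 10 mg/kg in 0.1% HPMC. IV dose 3 mg/kg in 40% DMA/40% PEG/20% saline. Clearance, half-life, Vdss and oral bioavailability derived from the plasma profiles.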

Data set [10] is described as follows: Half life in beagle dog at 2.5 mg/kg, iv. The class given is ADME, organism-based, Canis lupus familiaris. The arrangement: dose 2.5 mg/kg, route intravenous. As to conditions: in vivo. The method, boiled down:
as §1

Data set [11] can be described thus: Oral bioavailability in Wistar rat at 10 mg/kg. It counts as ADME, organism-based. As to conditions: in vivo. The gist of the method:
as §2

A short description of data set [12]: Volume of distribution at steady state in Wistar rat at 10 mg/kg, po and 3 mg/kg, iv. It counts as ADME, organism-based. To be noted: in vivo, read-out: Vdss. The method, boiled down: as §2
Data set [13] can be described thus: Clearance in Wistar rat at 10 mg/kg, po and 3 mg/kg, iv. It counts as ADME, organism-based. As to conditions: in vivo. The method, boiled down:
as §2

Sequence of Tyrosine-protein kinase JAK1 (P23458 whole entry): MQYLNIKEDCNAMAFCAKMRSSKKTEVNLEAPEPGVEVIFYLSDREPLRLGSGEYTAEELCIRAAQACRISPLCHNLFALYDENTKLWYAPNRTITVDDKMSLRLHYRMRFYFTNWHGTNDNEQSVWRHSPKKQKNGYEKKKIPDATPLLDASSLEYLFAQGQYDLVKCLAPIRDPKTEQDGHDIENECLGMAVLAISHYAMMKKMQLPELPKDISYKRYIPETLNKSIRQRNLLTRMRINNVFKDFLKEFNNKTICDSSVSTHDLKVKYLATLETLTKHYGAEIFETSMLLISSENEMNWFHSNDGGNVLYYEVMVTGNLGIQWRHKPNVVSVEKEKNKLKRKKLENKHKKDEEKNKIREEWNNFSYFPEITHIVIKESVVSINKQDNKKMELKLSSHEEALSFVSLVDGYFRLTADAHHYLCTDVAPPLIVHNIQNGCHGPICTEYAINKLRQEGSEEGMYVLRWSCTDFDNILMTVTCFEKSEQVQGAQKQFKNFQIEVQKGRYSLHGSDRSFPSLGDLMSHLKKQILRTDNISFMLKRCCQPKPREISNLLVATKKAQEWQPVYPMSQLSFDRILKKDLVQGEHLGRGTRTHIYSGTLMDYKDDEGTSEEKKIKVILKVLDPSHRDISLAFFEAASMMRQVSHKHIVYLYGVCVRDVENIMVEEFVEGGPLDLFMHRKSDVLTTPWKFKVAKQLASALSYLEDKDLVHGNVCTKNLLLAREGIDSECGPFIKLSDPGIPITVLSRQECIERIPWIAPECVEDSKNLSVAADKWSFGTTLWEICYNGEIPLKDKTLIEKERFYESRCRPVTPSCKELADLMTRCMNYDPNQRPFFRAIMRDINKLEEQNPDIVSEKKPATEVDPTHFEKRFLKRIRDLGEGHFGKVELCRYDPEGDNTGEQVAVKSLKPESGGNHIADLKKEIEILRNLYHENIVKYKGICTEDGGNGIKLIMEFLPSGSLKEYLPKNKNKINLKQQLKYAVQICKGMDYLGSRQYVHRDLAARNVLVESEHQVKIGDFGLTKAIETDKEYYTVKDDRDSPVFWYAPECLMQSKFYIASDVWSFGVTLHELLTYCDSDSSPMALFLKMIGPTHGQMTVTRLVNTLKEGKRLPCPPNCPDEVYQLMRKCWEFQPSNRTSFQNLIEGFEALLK
Sequence of Tyrosine-protein kinase JAK2 (O60674 whole entry): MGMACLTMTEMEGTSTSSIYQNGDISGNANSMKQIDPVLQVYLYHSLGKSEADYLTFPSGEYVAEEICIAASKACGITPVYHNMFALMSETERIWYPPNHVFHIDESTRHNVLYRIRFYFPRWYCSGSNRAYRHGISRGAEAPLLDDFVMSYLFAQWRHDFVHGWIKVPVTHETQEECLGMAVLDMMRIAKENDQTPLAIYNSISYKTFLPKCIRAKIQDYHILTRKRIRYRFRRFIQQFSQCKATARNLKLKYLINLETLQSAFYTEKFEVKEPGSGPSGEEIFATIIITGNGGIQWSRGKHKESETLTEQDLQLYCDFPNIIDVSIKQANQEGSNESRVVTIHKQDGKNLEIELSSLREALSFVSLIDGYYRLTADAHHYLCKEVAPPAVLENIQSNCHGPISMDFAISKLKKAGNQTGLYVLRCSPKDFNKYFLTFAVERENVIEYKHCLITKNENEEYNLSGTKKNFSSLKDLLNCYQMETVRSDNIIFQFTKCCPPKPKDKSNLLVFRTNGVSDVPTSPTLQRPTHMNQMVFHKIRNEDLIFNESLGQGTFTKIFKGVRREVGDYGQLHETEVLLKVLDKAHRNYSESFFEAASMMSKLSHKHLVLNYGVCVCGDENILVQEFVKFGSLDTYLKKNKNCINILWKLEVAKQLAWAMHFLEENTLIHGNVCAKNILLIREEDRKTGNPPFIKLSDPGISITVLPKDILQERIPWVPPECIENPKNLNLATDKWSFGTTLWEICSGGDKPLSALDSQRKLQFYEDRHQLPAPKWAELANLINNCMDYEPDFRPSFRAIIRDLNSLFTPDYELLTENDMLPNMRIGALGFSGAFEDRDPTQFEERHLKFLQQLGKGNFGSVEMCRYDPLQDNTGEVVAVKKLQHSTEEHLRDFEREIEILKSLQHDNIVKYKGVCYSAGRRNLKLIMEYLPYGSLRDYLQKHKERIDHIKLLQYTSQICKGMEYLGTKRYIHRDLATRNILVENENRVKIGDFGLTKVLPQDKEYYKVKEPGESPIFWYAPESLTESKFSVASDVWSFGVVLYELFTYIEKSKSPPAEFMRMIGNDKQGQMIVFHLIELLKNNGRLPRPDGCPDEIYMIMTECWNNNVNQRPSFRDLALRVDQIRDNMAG

`C[C@H](Nc1nc(Nc2cn(C)cn2)c2ccccc2n1)c1ncc(F)cn1`: the values for the IC50 in data set [1] and in data set [3] were 14.8 µM and 0.003 µM, respectively. For the same compound, in data set [2], halving of growth (GI50) required 0.034 µM.
Turning to `CC(Nc1nc(Nc2cn(C)cn2)c2cn[nH]c2n1)c1ncc(F)cn1` (racemic), the half-maximal inhibitory concentration (IC50) in data set [1] was found to be 4.62 µM; in [4], 0.022 µM; in data set [3], 0.05 µM. Also, in data set [2], the GI50 was 0.11 µM.
As for `C[C@H](Nc1nc(Nc2cn(C)cn2)c2ccn(C3CC3)c2n1)c1ncc(F)cn1`, the IC50 in [1] came out at 2.46 µM; in [4], 0.029 µM; in [3], 0.027 µM. Also, the GI50 in [2] amounted to 0.056 µM.
With `C[C@H](Nc1nc(Nc2cn(C)cn2)c2ccn(C)c2n1)c1ncc(F)cn1`, the IC50 in data set [1] was 7.56 µM; in [4], 0.024 µM; in data set [3] it was 0.027 µM. In data set [2], growth was halved (GI50) at 0.034 µM.
On to `COc1ccc2nc(NC(C)c3ncc(F)cn3)nc(Nc3cn(C)cn3)c2c1` (racemic), for which the IC50 in data set [1] is more than 30 µM; in data set [3], 0.67 µM. This compound registered a GI50 in [2] of 3 µM.
`C[C@H](Nc1ncc(Cl)c(Nc2cn(C)cn2)n1)c1ncc(F)cn1` showed a GI50 in data set [2] of 0.27 µM. Moreover, the IC50 in data set [3] came out at 0.12 µM.
For the compound `CC(Nc1nc(Nc2cn(C)cn2)c2[nH]ccc2n1)c1ncc(F)cn1` (racemic), the IC50 was 5.88 µM in [1] and less than 0.003 µM in [3]. In data set [2], this compound displayed a GI50 of 0.099 µM.
Take `C[C@H](Nc1nc(Nc2cn(C)cn2)c2cnn(C)c2n1)c1ncc(F)cn1`: the F with Canis familiaris [5] is on record as 139%. Moreover, the half-life was 7.7 h in data set [6], 1.3 h in [9] and 6.2 h in [10]. In addition, the values for the 50% inhibitory concentration (IC50) in [1], in data set [4] and in data set [3] were 1.44 µM, 0.016 µM and 0.015 µM, respectively. In addition, the values for the Vd in [7] and in [12] were 2.1 L/kg and 1.8 L/kg, respectively. In the data set on Canis familiaris [8], this compound came in with an AUC of 49 µM·h. The compound further gave a bioavailability in data set [11] of 90%. The compound further returned a clearance in [13] of 1.5 L/h/kg. For the same compound, the GI50 in data set [2] was 0.026 µM.
For `Cc1csc2c(Nc3cn(C)cn3)nc(N[C@@H](C)c3ncc(F)cn3)nc12`, the IC50 in data set [1] is 3.93 µM. The compound further showed a half-life in data set [9] of 0.64 h. In [12], the Vd amounted to 1.2 L/kg. The clearance in data set [13] came to 2.64 L/h/kg. The GI50 in data set [2] was found to be 0.037 µM.
With `CC(Nc1nc(Nc2cn(C)cn2)c2cccnc2n1)c1ncc(F)cn1` (racemic), the IC50 in data set [1] is 3.78 µM; in data set [4] it was 0.131 µM; in data set [3], 0.033 µM. Also, in data set [9], the half-life is 0.92 h. Also, the Vd in data set [12] was 2.5 L/kg. In data set [13], this compound yielded a clearance of 6 L/h/kg. In data set [2], this compound displayed a GI50 of 0.04 µM.
In the case of `COc1ccc2c(Nc3cn(C)cn3)nc(NC(C)c3ncc(F)cn3)nc2c1` (racemic), the values for the IC50 in data set [1] and in [3] were 13.2 µM and 0.024 µM, respectively. In [9], this compound gave a half-life of 0.98 h. In data set [12], the Vd came out at 6 L/kg. Also, the clearance in [13] came out at 6.6 L/h/kg. The compound further came in with a GI50 in data set [2] of 0.034 µM.
`C[C@H](Nc1nc(Nc2cn(C)cn2)c2nccnc2n1)c1ncc(F)cn1`: the IC50 was more than 30 µM in [1], 1.5 µM in [4] and 0.8 µM in data set [3]. In [2], this compound gave a GI50 of 0.53 µM.
Consider `C[C@H](Nc1nc(Nc2cn(C)cn2)c2ccncc2n1)c1ncc(F)cn1`, for which the IC50 in [1] came out at 1.82 µM; in data set [4], 0.028 µM; in [3] it was 0.012 µM. In addition, the GI50 in data set [2] was 0.025 µM.
As to `C[C@H](Nc1nc(Nc2cn(C)cn2)c2cc(F)cnc2n1)c1ncc(F)cn1`, the IC50 in data set [1] is 30 µM; in data set [3], 0.49 µM. In data set [2], the GI50 was 3.1 µM.
In the case of `CC(Nc1nc(Nc2cn(C)cn2)c2ccc(Cl)nc2n1)c1ncc(F)cn1` (racemic), the IC50 in data set [1] is more than 30 µM; in data set [3], less than 0.003 µM. The compound further gave a GI50 in data set [2] of 0.028 µM.

The values are drawn from ChEMBL document CHEMBL3112447, “Discovery of 1-methyl-1H-imidazole derivatives as potent Jak2 inhibitors” (J Med Chem, 2014).
